Measurements from ChEMBL document CHEMBL3804799, “Synthesis and Biological Evaluation of Novel σ1 Receptor Ligands for Treating Neuropathic Pain: 6-Hydroxypyridazinones” (J Med Chem, 2016).

Columns and labels:
[1] = Displacement of [3H]-DTG from Sigma2 receptor in Dunkin Hartley guinea pig brain membrane after 120 mins by liquid scintillation counting analysis in presence of sigma1 blocker (+)-SKF-10047; design: species or system Cavia porcellus
Method in brief: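 Guinea pig brain P2 membranes incubated with 3 nM [³H]-DTG plus 400 nM (+)-SKF-10047 to block σ1 sites, Tris-HCl pH 8.0, 25 °C for 120 min; nonspecific binding with DTG. Filtration on PEI-presoaked GF/B filters, scintillation counting. […] At least three experiments.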

[2] = biological target: Sigma non-opioid intracellular receptor 1 (Cavia porcellus, UniProt Q60492); test: Displacement of [3H]-(+)-pentazocine from Sigma1 receptor in Dunkin Hartley guinea pig brain membrane after 180 mins by liquid scintillation counting analysis
Chain of Sigma non-opioid intracellular receptor 1 (Q60492 whole entry): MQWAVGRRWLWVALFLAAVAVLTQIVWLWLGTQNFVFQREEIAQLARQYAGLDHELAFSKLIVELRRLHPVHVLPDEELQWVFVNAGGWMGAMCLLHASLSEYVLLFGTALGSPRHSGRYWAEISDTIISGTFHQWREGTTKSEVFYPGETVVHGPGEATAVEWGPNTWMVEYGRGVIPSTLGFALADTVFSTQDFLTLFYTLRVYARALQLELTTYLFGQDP
Method in brief: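 Guinea pig brain (minus cerebellum) P2 membranes in Tris-HCl. Incubated with [³H]-(+)-pentazocine (4.0 nM solution added) in pH 8.0 buffer, 25 °C for 180 min; nonspecific binding with haloperidol. Filtered through PEI-presoaked GF/B filters; scintillation counting. Compounds in 5% DMSO, six concentrations (10⁻⁵–10⁻¹⁰ M). […] At least three experiments.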

Cavia porcellus = species: Cavia porcellus; test: Selectivity ratio of Ki for Sigma2 receptor in Dunkin Hartley guinea pig brain membrane to Ki for Sigma1 receptor in Dunkin Hartley guinea pig brain membrane
Method in brief: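 Guinea pig brain P2 membranes, minus cerebellum. σ1: [3H]-(+)-pentazocine, haloperidol for nonspecific binding, 25 °C for 180 min. σ2: 3 nM [3H]-DTG with 400 nM (+)-SKF-10047 masking σ1, DTG for nonspecific binding, 25 °C for 120 min. Six concentrations, 10⁻⁵ to 10⁻¹⁰. Filter-bound radioactivity counted. Hill-fit IC50 converted by Cheng–Prusoff, at least three experiments each; ratio σ2 Ki/σ1 Ki.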

[3] = Acute toxicity in po dosed Kun Ming mouse assessed as mortality after 24 hrs; assay type: organism-based; conditions: in vivo
Method in brief: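 Mice, 10 per group, given a single oral dose (10 mL/kg) of 0.5% methylcellulose vehicle or test compound at 200, 500, 1000, 1500 or 2000 mg/kg. Survivors were counted 24 h after dosing and percent mortality per group was calculated. LD50 was derived by statistical analysis.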

[4] = biological target: Voltage-gated inwardly rectifying potassium channel KCNH2 (Homo sapiens, UniProt Q12809); test: Inhibition of human ERG expressed in HEK293 cells assessed as tail current at -50 mV holding potential by whole-cell patch clamp method
Chain of Voltage-gated inwardly rectifying potassium channel KCNH2 (Q12809 whole entry): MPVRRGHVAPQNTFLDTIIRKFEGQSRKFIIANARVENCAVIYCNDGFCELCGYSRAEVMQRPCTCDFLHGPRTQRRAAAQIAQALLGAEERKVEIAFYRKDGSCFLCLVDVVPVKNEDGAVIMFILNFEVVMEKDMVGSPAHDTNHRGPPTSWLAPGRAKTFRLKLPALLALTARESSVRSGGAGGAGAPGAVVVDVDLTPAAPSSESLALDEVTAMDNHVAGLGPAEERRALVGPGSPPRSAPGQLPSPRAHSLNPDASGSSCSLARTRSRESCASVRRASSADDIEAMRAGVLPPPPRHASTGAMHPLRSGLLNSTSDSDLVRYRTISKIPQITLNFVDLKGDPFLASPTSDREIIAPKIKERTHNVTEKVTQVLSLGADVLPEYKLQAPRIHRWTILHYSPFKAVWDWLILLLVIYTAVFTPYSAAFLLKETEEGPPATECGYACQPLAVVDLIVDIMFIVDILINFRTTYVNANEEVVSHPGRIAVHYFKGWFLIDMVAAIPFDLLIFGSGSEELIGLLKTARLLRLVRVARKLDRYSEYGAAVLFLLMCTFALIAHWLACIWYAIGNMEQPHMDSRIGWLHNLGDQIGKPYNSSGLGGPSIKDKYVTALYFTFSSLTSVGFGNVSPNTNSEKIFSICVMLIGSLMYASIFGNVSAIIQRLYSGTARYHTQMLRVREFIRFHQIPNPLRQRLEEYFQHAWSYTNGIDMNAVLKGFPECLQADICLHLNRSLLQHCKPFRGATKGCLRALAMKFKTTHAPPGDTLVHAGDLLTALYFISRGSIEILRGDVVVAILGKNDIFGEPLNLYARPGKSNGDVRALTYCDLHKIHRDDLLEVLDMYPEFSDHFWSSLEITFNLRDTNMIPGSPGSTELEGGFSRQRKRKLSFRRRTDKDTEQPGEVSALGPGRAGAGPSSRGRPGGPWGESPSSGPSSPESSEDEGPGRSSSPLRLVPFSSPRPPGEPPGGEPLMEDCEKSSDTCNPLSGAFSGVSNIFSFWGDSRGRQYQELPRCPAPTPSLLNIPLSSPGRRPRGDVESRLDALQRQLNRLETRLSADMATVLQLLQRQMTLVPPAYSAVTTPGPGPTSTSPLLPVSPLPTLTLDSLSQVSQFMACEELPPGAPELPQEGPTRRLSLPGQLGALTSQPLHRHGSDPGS

Mus musculus [5] = test: Antiallodynic activity in Kun Ming mouse assessed as paw biting time at 160 mg/kg, ig administered 15 mins prior to formalin challenge measured after 15 to 45 mins post formalin dosing; assay type: functional
Method in brief: (§1)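 Mice received 20 μL of 2.5% formalin (0.92% formaldehyde) in the dorsal right hind paw. Time spent licking or biting the paw was scored at 0–5 min (phase I) and 15–45 min (phase II), with a mirror behind the glass cylinder. Vehicle was 30% PEG 400 at 10 mL/kg, given 15 min before formalin. n = 10–12 per group. % antinociception = (LT_V − LT_D)/LT_V × 100.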

Mus musculus [6] = test: Antiallodynic activity in Kun Ming mouse assessed as paw licking time at 160 mg/kg, ig administered 15 mins prior to formalin challenge measured after15 to 45 mins post formalin dosing; assay type: functional; method in brief: as §1
Mus musculus [7] = test: Toxicity in Kun Ming mouse assessed as reduction in the permanence time on the rotating rod at 80 mg/kg, ig measured after 30 to 120 mins by rotarod test; assay type: organism-based; conditions: in vivo, po
Method in brief: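 Mice were pre-trained; any that could not stay 300 s on the rod at 10 rpm were excluded. Latency to fall from the rod rotating at 10 rpm was recorded 30, 60, 90 and 120 min after intragastric dosing. 8–10 mice per group.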

CC1CCN(CCCCOc2ccc(=O)n(-c3ccccc3)n2)CC1
Ki [1]: 1440 nM | Ki [2]: 143 nM | Ratio Ki (Cavia porcellus): 10.1

CC(C)N(CCCOc1ccc(=O)n(-c2ccccc2)n1)C(C)C
Ki [1]: 1120 nM | Ki [2]: 98.1 nM | Ratio Ki (Cavia porcellus): 11.4

Cc1ccc(-n2nc(OCCCN3CCCCC3)ccc2=O)cc1
Ki [1]: 1280 nM | Ki [2]: 69 nM | Ratio Ki (Cavia porcellus): 18.6

O=c1ccc(OCCCN2CCCCC2)nn1C1CCCC1
Ki [1]: > 2000 nM | Ki [2]: > 2000 nM

CC1CCN(CCCOc2ccc(=O)n(-c3ccc(F)cc3)n2)CC1
Ki [1]: 1620 nM | Ki [2]: 19.8 nM | Ratio Ki (Cavia porcellus): 81.7

O=c1ccc(OCCCN2CCCC2)nn1-c1ccccc1
Ki [1]: 458 nM | Ki [2]: 35.5 nM | Ratio Ki (Cavia porcellus): 12.9

Cc1ccc(-n2nc(OCCCN3CCC(C)CC3)ccc2=O)cc1
Ki [1]: 1550 nM | Ki [2]: 61.6 nM | Ratio Ki (Cavia porcellus): 25.1

O=C1CCN(CCCOc2ccc(=O)n(-c3ccccc3)n2)CC1
Ki [1]: > 2000 nM | Ki [2]: 580 nM

CCN(CC)CCCOc1ccc(=O)n(-c2ccccc2)n1
Ki [1]: 1170 nM | Ki [2]: 96.5 nM | Ratio Ki (Cavia porcellus): 12.1

O=c1ccc(OCCCN2CCCCC2)nn1-c1cc(Cl)cc(Cl)c1
Ki [1]: 1300 nM | Ki [2]: 30 nM | Ratio Ki (Cavia porcellus): 43.3

CC1CCN(CCCOc2ccc(=O)n(-c3ccccc3)n2)CC1
Ki [1]: 1460 nM | Ki [2]: 28 nM | Ratio Ki (Cavia porcellus): 52.3

CN1CCN(CCCOc2ccc(=O)n(-c3ccccc3)n2)CC1
Ki [1]: 376 nM | Ki [2]: 31.7 nM | Ratio Ki (Cavia porcellus): 11.9

O=c1ccc(OCCCN2CCCCC2)nn1-c1ccc(F)c(Cl)c1
LD50 at 24 h [3]: 900 mg/kg | Ki [1]: 1580 nM | Ki [2]: 10 nM | IC50 [4]: 980 nM | Ratio Ki (Cavia porcellus): 158

CC1CCN(CCCOc2ccc(=O)n(-c3ccc(F)c(Cl)c3)n2)CC1
LD50 at 24 h [3]: 1530 mg/kg | Time (Mus musculus [5]): 56.43 s | Ki [1]: 1630 nM | Time (Mus musculus [6]): 59.65 s | Ki [2]: 10 nM | IC50 [4]: 2160 nM | Ratio Ki (Cavia porcellus): 163

CC1CCN(CCCOc2ccc(=O)n(-c3ccc(Cl)cc3)n2)CC1
LD50 at 24 h [3]: 717 mg/kg | Ki [1]: 1780 nM | Ki [2]: 9.5 nM

O=c1c2c(c(OCCCN3CCCCC3)nn1-c1ccc(Cl)c(Cl)c1)CCCC2
Ki [1]: 934 nM | Ki [2]: 104 nM | Ratio Ki (Cavia porcellus): 8.9

O=c1ccc(OCCN2CCCCC2)nn1-c1ccccc1
Ki [1]: > 2000 nM | Ki [2]: > 2000 nM

O=c1ccc(OCCCN2CCCCC2)nn1-c1ccc(Cl)cc1Cl
Ki [1]: 809 nM | Ki [2]: 25 nM | Ratio Ki (Cavia porcellus): 32.3

Cc1cc(OCCN2CCOCC2)nn1-c1ccc2ccccc2c1
Ki [1]: > 2000 nM | Activity (Mus musculus [7]): Toxic

CC1CCN(CCCOc2ccc(=O)n(-c3ccc(Cl)cc3Cl)n2)CC1
Ki [1]: 1100 nM | Ki [2]: 35 nM | Ratio Ki (Cavia porcellus): 31.4

CC1CC(C)CN(CCCOc2ccc(=O)n(-c3ccccc3)n2)C1 (stereo not given)
Ki [1]: 1820 nM | Ki [2]: 46 nM | Ratio Ki (Cavia porcellus): 39.6

CC1CCN(CCCOc2ccc(=O)n(-c3cccc(Cl)c3Cl)n2)CC1
Ki [1]: 1200 nM | Ki [2]: 55 nM | Ratio Ki (Cavia porcellus): 21.8

CC1CCN(CCCOc2ccc(=O)n(-c3ccc(Cl)c(Cl)c3)n2)CC1
LD50 at 24 h [3]: 575 mg/kg | Ki [1]: 1740 nM | Ki [2]: 5 nM | IC50 [4]: 1460 nM | Ratio Ki (Cavia porcellus): 348

CC1CCN(CCCOc2ccc(=O)n(-c3cc(Cl)ccc3Cl)n2)CC1
Ki [1]: 870 nM | Ki [2]: 60 nM | Ratio Ki (Cavia porcellus): 14.5

O=c1ccc(OCCCN2CCOCC2)nn1-c1ccccc1
Ki [1]: 502 nM | Ki [2]: 66.3 nM | Ratio Ki (Cavia porcellus): 7.6

CC1CCN(CCCOc2ccc(=O)n(-c3cc(Cl)cc(Cl)c3)n2)CC1
Ki [1]: 1320 nM | Ki [2]: 43 nM | Ratio Ki (Cavia porcellus): 30.7

O=c1ccc(OCCCN2CCCCC2)nn1-c1ccc(F)c(F)c1
LD50 at 24 h [3]: 780 mg/kg | Ki [1]: 1910 nM | Ki [2]: 8 nM

O=c1ccc(OCCCN2CCCCC2)nn1-c1ccccc1
Ki [1]: 1070 nM | Ki [2]: 21.4 nM | Ratio Ki (Cavia porcellus): 50.2

Cc1c(OCCCN2CCCCC2)nn(-c2ccc(Cl)c(Cl)c2)c(=O)c1C
Ki [1]: 1430 nM | Ki [2]: 66.6 nM | Ratio Ki (Cavia porcellus): 21.4

O=c1ccc(OCCCN2CCCCC2)nn1-c1ccc(F)cc1
Ki [1]: > 2000 nM | Ki [2]: 17 nM

O=c1ccc(OCCCN2CCCCC2)nn1-c1cc(Cl)ccc1Cl
Ki [1]: 902 nM | Ki [2]: 45 nM | Ratio Ki (Cavia porcellus): 20

CC1CC(C)CN(CCCCOc2ccc(=O)n(-c3ccccc3)n2)C1 (stereo not given)
Ki [1]: 1370 nM | Ki [2]: 222 nM | Ratio Ki (Cavia porcellus): 6.2

CN(C)CCCOc1ccc(=O)n(-c2ccccc2)n1
Ki [1]: 818 nM | Ki [2]: 108 nM | Ratio Ki (Cavia porcellus): 7.57

CCN1CCN(CCCOc2ccc(=O)n(-c3ccccc3)n2)CC1
Ki [1]: 620 nM | Ki [2]: 40.1 nM | Ratio Ki (Cavia porcellus): 15.5

O=c1ccc(OCCCN2CCCCC2)nn1-c1cccc(Cl)c1Cl
Ki [1]: 1620 nM | Ki [2]: 48 nM | Ratio Ki (Cavia porcellus): 33.6

O=c1ccc(OCCCN2CCCCC2)nn1-c1ccc(Cl)cc1
LD50 at 24 h [3]: 754 mg/kg | Ki [1]: 1570 nM | Ki [2]: 9.8 nM | IC50 [4]: 1450 nM | Ratio Ki (Cavia porcellus): 160

CN1CCCN(CCCOc2ccc(=O)n(-c3ccccc3)n2)CC1
Ki [1]: 508 nM | Ki [2]: 30.3 nM | Ratio Ki (Cavia porcellus): 16.8

CC1CCN(CCCOc2ccc(=O)n(-c3ccc(F)c(F)c3)n2)CC1
LD50 at 24 h [3]: 1300 mg/kg | Time (Mus musculus [5]): 56.43 s | Ki [1]: 1700 nM | Time (Mus musculus [6]): 59.65 s | Ki [2]: 15 nM | IC50 [4]: 2680 nM | Ratio Ki (Cavia porcellus): 113

CC1CCN(CCCOc2ccc(=O)n(-c3ccc4ccccc4c3)n2)CC1
Ki [1]: 913 nM | Ki [2]: 84.1 nM | Ratio Ki (Cavia porcellus): 10.8

O=c1ccc(OCCCCN2CCCCC2)nn1-c1ccccc1
Ki [1]: 1720 nM | Ki [2]: 124 nM | Ratio Ki (Cavia porcellus): 13.9

O=c1ccc(OCCCN2CCCCC2)nn1-c1ccc2ccccc2c1
Ki [1]: 895 nM | Ki [2]: 74.1 nM | Ratio Ki (Cavia porcellus): 12.1

O=c1c2ccccc2c(OCCCN2CCCCC2)nn1-c1ccc(Cl)c(Cl)c1
Ki [1]: 1510 nM | Ki [2]: 140 nM | Ratio Ki (Cavia porcellus): 10.8
